# Marks after values point to notes of the source that are not given here.
# What was measured:
# Format in all cases: cell-based
# Staphylococcus aureus = test: MIC by tube dilution method; settings: observed, S. aureus, 37 °C 24 h
# Bacillus subtilis = test: MIC by tube dilution method; settings: observed, B. subtilis, 37 °C 24 h
# Summary of the method: (§1)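 Test compound is diluted in double strength nutrient broth (I.P.) by tube dilution, with ciprofloxacin as reference. Samples incubated at 37 °C for 24 h. MIC is the lowest concentration inhibiting microbial growth, transformed into pMIC for analysis.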
# Escherichia coli = test: MIC by tube dilution method; settings: observed, E. coli, 37 °C 24 h
# Summary of the method: as §1
# Candida albicans = test: MIC by tube dilution method; settings: observed, C. albicans, 37 °C 48 h
# Aspergillus niger = test: MIC by tube dilution method; settings: observed, A. niger, 25 °C 7 d
# [1] = system: S. aureus, B. subtilis and E. coli; test: Average antibacterial activity; settings: average antibacterial activity (pMICsa + pMICbs + pMICec)/3
# C. albicans and A. niger = test: Average antifungal activity; settings: average antifungal activity (pMICca + pMICan)/2
# [2] = system: S. aureus, B. subtilis, E. coli, C. albicans and A. niger; test: Average antimicrobial activity; settings: mean of five pMIC values
# Feline Herpes virus = test: organism not typed; settings: CRFK, read-out: EC50 Feline Corona Virus
# Para-influenza-3 virus = test: organism not typed; settings: Vero, read-out: EC50 Para-influenza-3 virus
# Reovirus-1 = test: organism not typed; settings: Vero, read-out: EC50 Reovirus-1
# HEL cells = test: Cytotoxicity in uninfected cell cultures; settings: microscopically detectable alteration of cell morphology
# Summary of the method: (§2)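 Uninfected cell cultures are exposed to serial dilutions of test compound in parallel with the virus cytopathicity assays. Cells are examined microscopically. Minimum cytotoxic concentration is the lowest concentration causing a microscopically detectable alteration of normal cell morphology.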
# HeLa cells = test: Cytotoxicity in uninfected cell cultures; settings: cell morphology
# Summary of the method: as §2
# Vero cells = test: Cytotoxicity in uninfected cell cultures; settings: cell morphology
# Summary of the method: as §2
SMILES,pMICsa (Staphylococcus aureus),pMICbs (Bacillus subtilis),pMICec (Escherichia coli),pMICca (Candida albicans),pMICan (Aspergillus niger),pMICab [1],pMICaf (C. albicans and A. niger),pMICam [2],EC50 (Feline Herpes virus) [µg/mL],EC50 (Para-influenza-3 virus) [µg/mL],EC50 (Reovirus-1) [µg/mL],Minimum cytotoxic concentration (HEL cells) [µg/mL],Cytotoxicity Minimum cytotoxic concentration (HeLa cells) [µg/mL],Minimum cytotoxic concentration (Vero cells) [µg/mL]
C=C(C)C(=O)n1c(-c2ccc(S(=O)(=O)O)cc2)nc2ccccc21 [Compound 14],1.74,1.74,2.04,1.44,1.14,1.84,1.29,1.62,> 100,> 100,> 100,>100,>100,>100
C=CC(=O)n1c(-c2ccc(S(=O)(=O)O)cc2)nc2ccccc21 [Compound 13],1.72,2.02,2.32,1.42,1.12,2.02,1.27,1.72,> 20,> 100,> 100,100,>100,>100
CCCCCCCCCCCCCCCC(=O)n1c(-c2ccc(S(=O)(=O)O)cc2)nc2ccccc21 [Compound 19],2.23,2.23,1.61,1.61,1.61,2.02,1.61,1.86,> 100,> 100,> 100,>100,>100,>100
"O=C(O)c1cn(C2CC2)c2cc(N3CCNCC3)c(F)cc2c1=O [Ciprofloxacin, ciprofloxacin, reference compound]",2.61*,2.61*,2.61*,,,2.61,,,,,,,,
Nc1ccccc1C(=O)n1c(-c2ccc(S(=O)(=O)O)cc2)nc2ccccc21 [Compound 1],1.80,2.03,2.40,1.70,1.50,2.08,1.60,1.89,> 4,> 4,> 4,>100,≥20,
O=C(c1ccc(Cl)cc1)n1c(-c2ccc(S(=O)(=O)O)cc2)nc2ccccc21 [Compound 5],2.12,2.13,2.42,1.52,1.22,2.22,1.37,1.88,> 100,> 100,> 100,>100,>100,>100
C/C=C/C(=O)n1c(-c2ccc(S(=O)(=O)O)cc2)nc2ccccc21 [Compound 12],1.85,1.85,1.85,1.44,0.84,1.85,1.14,1.57,> 100,> 100,> 100,>100,>100,>100
"OC(Cn1cncn1)(Cn1cncn1)c1ccc(F)cc1F [Fluconazole, fluconazole, reference compound]",,,,2.64**,2.64**,,2.64,,,,,,,

# From article PMC7115694 (European Journal of Medicinal Chemistry, 2010)
